Legend:
Liver microsomes [1] = assay: Intrinsic clearance in human liver microsomes assessed per mg of protein; format: ADME, Microsome
Liver microsomes [2] = assay: Intrinsic clearance in rat liver microsomes assessed per mg of protein; format: ADME, Microsome
[3] = target: T1, Corticotropin-releasing factor receptor 1 (Homo sapiens, UniProt P34998); assay: Antagonist activity at human recombinant CRF1 receptor expressed in CHO cells assessed as inhibition of CRF-induced cAMP production; format: functional, cell-based
T1 sequence (P34998 whole entry): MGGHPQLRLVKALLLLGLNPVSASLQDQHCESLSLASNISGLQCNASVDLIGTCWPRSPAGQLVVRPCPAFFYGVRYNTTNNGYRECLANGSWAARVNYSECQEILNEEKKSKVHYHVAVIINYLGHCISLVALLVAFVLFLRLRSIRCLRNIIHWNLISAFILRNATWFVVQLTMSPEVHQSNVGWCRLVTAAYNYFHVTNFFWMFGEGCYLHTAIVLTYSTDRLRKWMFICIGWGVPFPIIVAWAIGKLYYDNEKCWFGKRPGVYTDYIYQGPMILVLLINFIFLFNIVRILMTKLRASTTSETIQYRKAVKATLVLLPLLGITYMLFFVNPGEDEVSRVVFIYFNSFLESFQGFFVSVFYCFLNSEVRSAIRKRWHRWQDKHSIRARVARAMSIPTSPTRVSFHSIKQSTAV
Method in brief: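 CHO cells stably expressing recombinant human CRF-1, grown in DMEM:F12 with 10% FBS, 1% Glutamax and Geneticin at 37 °C, 5% CO2 to 70% confluence. hCRF (10 nM final) added with compound to 10,000 cells/well in PBS with IBMX. cAMP read by enzyme-fragment complementation kit. 0.5-log serial dilutions, repeated tests, 4-parameter logistic IC50. Ki by Cheng–Prusoff from agonist EC50 measured the same day.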

[4] = Clearance in rat at 0.1 mg/kg, iv and 5 mg/kg, po; format: ADME, organism-based; conditions: in vivo
[5] = Chemical stability of the compound; format: physicochemical
[6] = Chemical stability at pH 1.2 assessed as compound remaining at 50 degC after 14 days; format: physicochemical; conditions: buffer, read-out: Stability
[7] = Bioavailability in rat at 0.1 mg/kg, iv and 5 mg/kg, po; format: ADME, organism-based; conditions: in vivo
[8] = Half life in rat at 0.1 mg/kg, iv and 5 mg/kg, po; format: ADME, organism-based; conditions: in vivo
[9] = Volume of distribution in rat at 0.1 mg/kg, iv and 5 mg/kg, po; format: ADME, organism-based; conditions: in vivo

clearance (Liver microsomes [1]) [µL/min/mg]	clearance (Liver microsomes [2]) [µL/min/mg]	Ki [3] [nM]	clearance [4] [mL/min/kg]	Stability [5]	remaining at 336 h [6] [%]	bioavailability [7] [%]	half-life [8] [h]	Vd [9] [L/kg]	SMILES
172	23	13	–	–	–	–	–	–	CCCN(CCOC)c1nc(C)nc2c1c(C)nn2-c1ccc(OC)cc1C
80	117	129	–	–	–	–	–	–	CCCN(CCO)c1nc(C)nc2c1c(C)nn2-c1ccc(OC)cc1C
< 7	23	1130	–	–	–	–	–	–	CC[C@H](CO)Nc1nc(C)nc2c1c(C)nn2-c1ccc(OC)cc1C
64	72	42	–	–	–	–	–	–	CCC(CC)Nc1nc(C)nc2c1c(C)nn2-c1ccc(OC)cc1C
17	22	275	–	–	–	–	–	–	CCCN(CCOC)c1nc(C)nc2c1c(C)nn2-c1ccc(C(N)=O)cc1C
< 12	24	35	–	–	–	–	–	–	COc1ccc(-n2nc(C)c3c(NC(C4CC4)C4CC4)nc(C)nc32)c(C)c1
15	246	85	–	–	–	–	–	–	CCC(CC)Nc1nc(C)nc2c1cnn2-c1ccc(OC)cc1C
117	104	117	–	–	–	–	–	–	CCN(CCOC)c1nc(C)nc2c1c(C)nn2-c1ccc(OC)cc1C
117	163	43	–	–	–	–	–	–	CCCN(CCOC)c1nc(C)nc2c1c(C)nn2-c1ccc(OC)nc1C
51	66	84	–	–	–	–	–	–	CCCNCc1noc(Nc2nc(C)nc3c2c(C)nn3-c2ccc(OC)cc2C)n1
38	13	577	–	–	–	–	–	–	CCCN(CCOC)c1nc(C)nc2c1c(C)nn2-c1ccc(C(N)=O)nc1C
34	40	996	–	–	–	–	–	–	CCCNCc1nnc(Nc2nc(C)nc3c2c(C)nn3-c2ccc(OC)cc2C)o1
16	387	132	–	–	–	–	–	–	CCCN(CCOC)c1nc(C)nc2c1cnn2-c1ccc(OC)cc1C
160	206	183	–	–	–	–	–	–	CCCN(CCOC)c1nc(C)nc2c1c(C)nn2-c1cnc(N(C)C)cc1C
37	53	210	–	–	–	–	–	–	CC[C@H](COC)Nc1nc(C)nc2c1c(C)nn2-c1ccc(OC)cc1C
< 7	27	620	–	–	–	–	–	–	CC[C@@H](CO)Nc1nc(C)nc2c1c(C)nn2-c1ccc(OC)cc1C
18	22	1410	–	–	–	–	–	–	CCCN(CC(=O)N(C)C)c1nc(C)nc2c1c(C)nn2-c1ccc(OC)cc1C
196	85	2500	–	–	–	–	–	–	CCCNCc1cncn1Nc1nc(C)nc2c1c(C)nn2-c1ccc(OC)cc1C
< 11	25	32	27	Stable	51	43	1.9	7	COc1ccc(-n2ncc3c(NC(C4CC4)C4CC4)nc(C)nc32)c(C)c1
86	90	74	–	–	–	–	–	–	CCCN(CCOC)c1nc(C)nc2c1c(C)nn2-c1ccc(OC)cc1OC
10	36	574	–	–	–	–	–	–	CCC[C@@H](CO)Nc1nc(C)nc2c1c(C)nn2-c1ccc(OC)cc1C
> 320	–	9	–	–	–	–	–	–	CCCCN(CC)c1nc(C)nc2c1c(C)nn2-c1c(C)cc(C)cc1C
147	< 11	101	–	–	–	–	–	–	CCCN(CCOC)c1nc(C)nc2c1c(C)nn2-c1ccc(C#N)cc1C
52	105	135	–	–	–	–	–	–	CC[C@@H](COC)Nc1nc(C)nc2c1c(C)nn2-c1ccc(OC)cc1C
96	67	400	–	–	–	–	–	–	CCCNCc1nccn1Nc1nc(C)nc2c1c(C)nn2-c1ccc(OC)cc1C
23	41	76	–	–	–	–	–	–	CCC[C@H](CO)Nc1nc(C)nc2c1c(C)nn2-c1ccc(OC)cc1C
66	47	193	–	–	–	–	–	–	COCCN(CCOC)c1nc(C)nc2c1c(C)nn2-c1ccc(OC)cc1C
29	58	124	–	–	–	–	–	–	CCCNCc1nc(Nc2nc(C)nc3c2c(C)nn3-c2ccc(OC)cc2C)no1
151	166	632	–	–	–	–	–	–	CCCN(CCOC)c1nc(C)nc2c1c(C)nn2-c1ccc(C#N)cc1C#N
218	159	17	–	–	–	–	–	–	CCCN(CCOC)c1nc(C)nc2c1c(C)nn2-c1ccc(OC)nc1OC

Source: ChEMBL document CHEMBL1156069, “Optimising metabolic stability in lipophilic chemical space: the identification of a metabolically stable pyrazolopyrimidine CRF-1 receptor antagonist” (Bioorg Med Chem Lett, 2009)
